In the RNAGym collection of RNA variant scans (doi:10.1126/science.aae0568):
Variants at the floor of the assay were thinned out.

B1: tRNA (parent)
chain: GUUCCGUUGGCGUAAUGGUAACGCGUCUCCCUCCUAAGGAGAAGACUGCGGGUUCGAGUCCCGUACGGAACG

Variants of: B1
Assay: yeast fitness relative to wild type (ratio to wild type); higher = fitter; tRNA-Arg(CCU), competitive growth, 37 C, YPD
In short: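 The tRNA-Arg(CCU) gene variants were made by chemical synthesis with a 3% per-site mutation rate at 69 sites and inserted at the native genomic locus of Saccharomyces cerevisiae. After pooling, the strains were competed in YPD at 37°C for 24 hours in six parallel replicates. Gene amplicons from the start population and each end population were read by 100-nucleotide paired-end sequencing, and Darwinian fitness relative to wild type was taken from genotype frequency changes. Genotypes needed ≥ 100 starting reads, and estimates < 0.5 were set to 0.5.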

| Variant | yeast fitness |
| --- | --- |
| G18A C34U C60U | ≤ 0.5 |
| C22G G39C G50C | ≤ 0.5 |
| G18A A57G G58C | 0.63 |
| G12A A14G | 0.958 |
| U8G A15U A20C A69C | ≤ 0.5 |
| C29G C34U G52A C60U | 0.548 |
| C29G A65G | 0.713 |
| U2C U28C C34U | ≤ 0.5 |
| A21C C24G G68C | ≤ 0.5 |
| C34A C55G | 0.517 |
| G23C G39A | 0.669 |
| A15C C31G G58A U59A A65U | ≤ 0.5 |
| C27U A43C A69C | 0.754 |
| U7C C24U C30G A45C C61G | ≤ 0.5 |
| U35C C46A C49A | ≤ 0.5 |
| C4A C30G A45C C61G | ≤ 0.5 |
| U8G C55A C66U | ≤ 0.5 |
| U8G C60G | ≤ 0.5 |
| C11U C31G A43C | 0.654 |
| G9C U26C | 0.612 |
| U13C A37U | 0.543 |
| C30U U35A G63C A65U | ≤ 0.5 |
| C30A G52A | 0.813 |
| C31A G51A G58C | 0.561 |

| Variant | yeast fitness |
| --- | --- |
| U32A C55U | 0.501 |
| U3A C31U A70U | 0.688 |
| U8A U28A C31G C60A | ≤ 0.5 |
| G9A C30A | 0.964 |
| C24U G68A A70U | 0.647 |
| G17C C55A | ≤ 0.5 |
| C5G G25C G44A | ≤ 0.5 |
| U7A G10C C27G U32A | ≤ 0.5 |
| C5U C24U A69C | 0.777 |
| A20G A43U G48A | 0.73 |
| G6A C11U G23A C46A C55A | ≤ 0.5 |
| U7A C24U C46A | 0.567 |
| G17C U19C C24A U32C | ≤ 0.5 |
| G9A A21U C34G G39A C55U C61G | ≤ 0.5 |
| U16C C29G C60U | 0.638 |
| C4G G51C U54A | ≤ 0.5 |
| U8G A15G C24U C29G A45C C60A | 0.551 |
| C11U G51C U59G | 0.534 |
| U8C C11U C34G | ≤ 0.5 |
| C5G A14C G18A A43G A45C C46U | 0.579 |
| A37C A42C C66A | 0.547 |
| U19C A21U | 0.846 |
| A14U U19C A65U | ≤ 0.5 |
| G10A U13A C24U A45C A65G C66G | ≤ 0.5 |

| Variant | yeast fitness |
| --- | --- |
| C11U C22U G44C U64G | 0.534 |
| G10C C11U U26A C49U A65U | ≤ 0.5 |
| C5U A20U C30U G63A | ≤ 0.5 |
| G6A A21G G23A G58C | ≤ 0.5 |
| C22A C49A C61U | ≤ 0.5 |
| U2C U19C U59A | 0.582 |
| C34A G51A | 0.656 |
| G25C C29G | 0.703 |
| A14G C27G C34G A37U | 0.61 |
| G6C A14C C29U C34G C46U C66A G68C | ≤ 0.5 |
| G18A C62U U64A | 0.517 |
| G44C C60A C66U | ≤ 0.5 |
| G6A A37C | 0.824 |
| U7A G12C A57C | ≤ 0.5 |
| U2A A20C C66U | 0.753 |
| G9A G48A G68C | 0.984 |
| A20C C55U C66G | ≤ 0.5 |
| A40G C55A C61U | ≤ 0.5 |
| U19C A42U | 1.12 |
| G9C U28C G44C | 0.619 |
| U3A C4G A43G U47C | ≤ 0.5 |
| G9C A45G | 0.78 |
| U19C G48C C55U | ≤ 0.5 |
| U47A A65C | 0.82 |

| Variant | yeast fitness |
| --- | --- |
| A14G G48A C66U | 0.645 |
| C24G C49A | ≤ 0.5 |
| G6C A36G G51A | ≤ 0.5 |
| A21C C49A A70G | 0.626 |
| C24U C62A A69G | 0.502 |
| G12C A14C G56C G58C | ≤ 0.5 |
| A36U C62U A65U | 0.519 |
| A14G G39A G51C | ≤ 0.5 |
| C29U A40U G56C | 0.552 |
| C22G A45G U53A C66G | 0.565 |
| U13A U28C C55U | 0.741 |
| A20C C29U U32A C62U A70U | ≤ 0.5 |
| G39A U47A G68C | 0.597 |
| A36U A57C | 0.528 |
| A36U A57G | 0.582 |
| G10A G44A U54C G67C | ≤ 0.5 |
| C62U G68C A69G | 0.567 |
| U3G A40G C46A | 0.665 |
| G6C C24U C27G | ≤ 0.5 |
| U2C U3C G25C C27G | ≤ 0.5 |
| A14U U35C C55A C60A | ≤ 0.5 |
| U2G C4U U16A C27G A42U U53C | 0.564 |
| U13C A36U U64C | ≤ 0.5 |
| U3C G12A A14U U54A A57U | ≤ 0.5 |

| Variant | yeast fitness |
| --- | --- |
| U7A G9C A40C U47C | ≤ 0.5 |
| C27U C34U C49G G56C | ≤ 0.5 |
| C11U G12A | 0.998 |
| C24U U54C | 0.812 |
| U64A C66G | 0.7 |
| C29G C49G C60G | ≤ 0.5 |
| C31A G68U A69C | ≤ 0.5 |
| G18A G51A A70G | ≤ 0.5 |
| G9A G38A C62U | 0.939 |
| A14C A15C C34G A43C C49A | 0.627 |
| C5A U7C A65C | ≤ 0.5 |
| C5U A14C G63A | ≤ 0.5 |
| A40U U47C A65C | 0.534 |
| U7G A21U C30U A40C | ≤ 0.5 |
| U8C G23C C27G G50A C66G A69G | 0.836 |
| U28A C31A A36C A45G G48C | 0.619 |
| C61A C62A | 0.603 |
| U7C U13A C24U G51A U59A A65C | 0.642 |
| U8C C27U C34G | ≤ 0.5 |
| C22G U59A C66A | 0.554 |
| G10A C29A C34G A43C C60G C66U | ≤ 0.5 |
| C5A U13A U35A U59C A70U | 0.58 |
| U8C G12A C29G U47C | ≤ 0.5 |
| C46U G48A C55U U59A | ≤ 0.5 |

| Variant | yeast fitness |
| --- | --- |
| A42U | 0.978 |
| C30G U64A A70C | ≤ 0.5 |
| C4U C11U C22G | 0.629 |
| C5U C11A A21G G23C U64A | ≤ 0.5 |
| A15C C46U U64C A70G | ≤ 0.5 |
| C24U U26C A57U | ≤ 0.5 |
| A21G C49G G56C | ≤ 0.5 |
| G41A A42U G50C A70G | ≤ 0.5 |
| C33U C62U G63A | ≤ 0.5 |
| A42C C61U C62G | ≤ 0.5 |
| U8C C22U C29U | ≤ 0.5 |
| C33G U47G G56A A57G A69U | ≤ 0.5 |
| A14G A36U G39A C60G | ≤ 0.5 |
| C33G A65G | 0.734 |
| U19A A21G A43C G51C | ≤ 0.5 |
| A14G G23A U47C | ≤ 0.5 |
| A21U C27G U28C C30U U53G C61A | 0.78 |
| C5G U7G C33A A70U | 0.57 |
| A14G A20C G67C | 0.534 |
| C11G A15C G17A G18C | ≤ 0.5 |
| C4G C29A G50A | ≤ 0.5 |
| C5G U16A C31G C66G | ≤ 0.5 |
| C4U C11A U28A C31U G51C G56A | ≤ 0.5 |
| C29G C30U G58A | 0.608 |

| Variant | yeast fitness |
| --- | --- |
| C5A A14G C24G C31U A43G | ≤ 0.5 |
| G10A A21G C30U G50C | 0.752 |
| U13A A42G | 0.851 |
| G12C C31U A57U | 0.603 |
| A42C C46G A65U | ≤ 0.5 |
| C34U G58A A65U | 0.618 |
| C61A G67A | 0.582 |
| C61U G67U | 0.86 |
| U3G C29G A45G | 0.594 |
| U47G G52A C61A G67C | ≤ 0.5 |
| U32A G52C | ≤ 0.5 |
| U2C G12A G18C C33U C55U | ≤ 0.5 |
| C4A C33U A65C | ≤ 0.5 |
| G9U U16A A36C A37G G56C | ≤ 0.5 |
| C5A C27U A69U | 0.711 |
| G6C G52C A57U | ≤ 0.5 |
| C4U G48C G67U A69C | ≤ 0.5 |
| U2A G9C U16G U32G U47A A57C C62U | ≤ 0.5 |
| A15C C62A | 0.665 |
| G17C G51A A65C | ≤ 0.5 |
| C55U C62U G67C | ≤ 0.5 |
| C22A A57G C60A | ≤ 0.5 |
| A15U C27U A36G G56C | ≤ 0.5 |
